Compounds with a hit are over-represented: about 2% of the library has one in this group of screens.
MIN6 prolif: inducers of beta-cell replication in MIN6 cells | 330,000 compounds, 0.29% hits | MIN6 cells proliferation, ATPlite luminescence, 48 h; cells starved in 0.2% serum; 100% = growth in 10% serum | proliferation, % at 10 µM | AID 2380;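 active means compounds whose signal lies at least 3.5 SD above the mean of all wells on their plate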
PvdQ acylase: blocks Pseudomonas aeruginosa PvdQ acylase activity. 340,000 compounds, 0.063% hits. purified PvdQ acylase, fluorescence plate reader. inhibition, % at 10 µM; in the data active means inhibition above about 30%, passing the limit was not always enough
VIM-2 inh: blocks Pseudomonas aeruginosa VIM-2 metallo-beta-lactamase; purified VIM-2, nitrocefin hydrolysis, epi-absorbance fluorescence; inhibition, % at 5.6 µM; 290,000 compounds, 0.89% hits;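 active means inhibition above the mean of all tested compounds plus 3 SD, cutoff set per screening run, cut at about 7.5% in these data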;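 further: red hydrolysis product quenches plate fluorescence so inhibitors raise well fluorescence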
HKDC1 inhibitor: blocks human hexokinase HKDC1 activity; Q2TB90; recombinant HKDC1, G6PDH/diaphorase resazurin coupled fluorescence; inhibition, % at 20 µM; 340,000 compounds, 0.16% hits; AID 493160;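 active means inhibition above about 35% when tested at 20 µM, limit read from the data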
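Assay system: recombinant HKDC1 hexokinase; detection: coupled resazurin fluorescence, excitation 525 nm, emission 613 nm; benchmarks: DMSO-plus-enzyme-mix negative control, buffer-substituted positive control; compound dosing: single 20 µM dose; schedule: 90 min at room temperature in dark; also added: glucose plus 1 mM ATP as hexokinase substrates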
ATG4B inhibitor: ATG4B (human) cysteine protease inhibition | Q9Y4P1 | AID 504462 | inhibition, % at 8.33 µM | 340,000 compounds, 0.51% hits | ATG4B cleavage of LC3-PLA2, NBD-HPC fluorescence, 1 h; in the data active means inhibition above about 40%
Target sequence (Q9Y4P1 whole entry, looked up): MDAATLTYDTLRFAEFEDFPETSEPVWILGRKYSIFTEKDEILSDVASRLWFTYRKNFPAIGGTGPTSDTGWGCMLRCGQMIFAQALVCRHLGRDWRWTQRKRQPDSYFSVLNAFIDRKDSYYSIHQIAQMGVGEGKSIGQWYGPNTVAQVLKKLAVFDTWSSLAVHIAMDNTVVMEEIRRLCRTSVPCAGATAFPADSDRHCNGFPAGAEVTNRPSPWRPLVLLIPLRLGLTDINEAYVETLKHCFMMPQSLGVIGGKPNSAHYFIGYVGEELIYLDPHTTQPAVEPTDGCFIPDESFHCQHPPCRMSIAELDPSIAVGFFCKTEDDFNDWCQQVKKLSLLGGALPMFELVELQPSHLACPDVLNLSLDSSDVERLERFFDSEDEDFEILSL
IMP-1 inh-1: blocks Pseudomonas aeruginosa IMP-1 metallo-beta-lactamase; 290,000 compounds, 0.45% hits; inhibition, % at 5.6 µM; purified IMP-1, nitrocefin hydrolysis, epi-absorbance fluorescence; AID 1556;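 active means inhibition above the mean plus 3 SD of all compounds in the same screening run, cut at about 4.5% in these data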
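System: purified recombinant IMP-1 beta-lactamase. Medium: Zinc- and detergent-supplemented HEPES buffer, pH 7.1. Compound: one 5.6 µM dose […]. Schedule: 15 min preincubation plus 25 min reaction at 25 °C. Technique: Epi-absorbance fluorescence, 480 nm excitation, 530 nm emission.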
IMP-1 inh-2: selectivity counter-screen for VIM-2 inhibitors: IMP-1 metallo-beta-lactamase inhibitors | AID 1856 | purified IMP-1, nitrocefin hydrolysis, epi-absorbance fluorescence | inhibition, % at 5.6 µM | shares compounds with VIM-2 inh | 1,300 tested, under 10 active; call rule not given here
VIM-2 FRET ctr: inhibits VIM-2 in FRET assay to exclude epi-absorbance artifacts. shares compounds with VIM-2 inh. purified VIM-2, CCF2 FRET substrate hydrolysis. inhibition, % at 5.6 µM. 1,300 compounds, 23% hits. AID 1857;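 active means inhibition above the mean of all tested compounds plus 3 SD, cut at about 19% in these data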
TEM-1 inh: blocks E. coli TEM-1 beta-lactamase in VIM-2 selectivity screen. shares compounds with VIM-2 inh. AID 1866. 1,300 compounds, 3% hits. Purified TEM-1, nitrocefin hydrolysis, epi-absorbance fluorescence. inhibition, % at 5.6 µM;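 active means inhibition above that campaign's mean inhibition plus 3 SD, cut at about 0.46% in these data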
Target sequence (P62593 whole entry, looked up): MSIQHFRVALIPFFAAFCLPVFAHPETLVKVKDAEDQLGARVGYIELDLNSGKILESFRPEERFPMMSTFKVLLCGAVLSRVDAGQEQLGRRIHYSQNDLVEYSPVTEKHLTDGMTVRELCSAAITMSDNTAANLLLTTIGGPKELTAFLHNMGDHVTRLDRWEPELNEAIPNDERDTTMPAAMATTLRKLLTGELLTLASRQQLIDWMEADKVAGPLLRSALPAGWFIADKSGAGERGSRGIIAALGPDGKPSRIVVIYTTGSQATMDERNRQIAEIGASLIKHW
VIM-2 confirm 2: confirmation of P. aeruginosa VIM-2 metallo-beta-lactamase inhibitors; shares compounds with VIM-2 inh; purified VIM-2, nitrocefin hydrolysis, epi-absorbance; inhibition, % at 5.6 µM; 1,300 compounds, 96% hits;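 active means inhibition of the VIM-2 beta-lactamase enzyme above about 11% from the earlier first-round screen, limit read from the data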
Numbers stand for hits; 0 = inactive; - = no result shown.

SMILES	MIN6 prolif	PvdQ acylase	VIM-2 inh	HKDC1 inhibitor	ATG4B inhibitor	IMP-1 inh-1	IMP-1 inh-2	VIM-2 FRET ctr	TEM-1 inh	VIM-2 confirm 2
CCNCc1cc(Br)c(OCC(=O)Nc2ccccc2)c(OC)c1	0	0	0	0	0	0	-	-	-	-
Cc1cc(=O)oc2c3c(cc(OCC(=O)N[C@@H](Cc4ccccc4)C(=O)O)c12)OC(C)(C)CC3	0	0	21.8	0	0	0	0	40.0	0	25.1
CN1CCN(c2ccc(NC(=O)c3cc4ccccc4o3)cc2)CC1	0	0	40	0	0	0	0	0	0	55
CCCc1cc(=O)oc2cc(OCC(=O)NC3CCN(Cc4ccccc4)CC3)ccc12	0	0	0	0	0	0	-	-	-	-
CCCCn1c(N)c(N(CCOC)C(=O)COc2ccc(Cl)cc2)c(=O)[nH]c1=O	0	0	0	0	0	0	-	-	-	-
Cn1c(N)c(C(=O)COC(=O)CCc2ccccc2)c(=O)n(C)c1=O	0	0	0	0	0	0	-	-	-	-
CCNC(=O)C1CCCc2c1[nH]c1ccc(Cl)cc21 (stereo not drawn)	0	0	0	0	0	0	-	-	-	-
O=C(Nc1ccccc1Cl)Nc1cccnc1Cl	0	0	0	0	0	0	-	-	-	-
CCN(CC)CCNC(=O)c1cc2c(=O)n(C)c3ccccc3c2s1	0	0	18	0	0	0	0	0	0	26
Cc1c(C#N)c(=O)oc2ccc3ccccc3c12	0	0	31	0	0	0	0	0	0	11
COc1cc(OC)c(Nc2cc(C)nc3nc(C)nn23)cc1Cl	0	0	35	0	0	0	0	0	0	44
FC(F)Oc1ccccc1NC(=S)Nc1cccnc1	0	0	0	0	0	0	-	-	-	-
Cc1cccc(CN2CCC(Oc3ccc(C(=O)N4CCCC4)cc3)CC2)n1	0	0	0	0	0	0	-	-	-	-
Cc1[nH]n(-c2ccccc2)c(=O)c1/C=N/NC(=O)c1ccc(O)cc1O	0	0	0	0	0	0	-	-	-	-
CN(C)CCNc1ccc(-c2nn(C)c(=O)c3ccccc23)cc1[N+](=O)[O-]	0	0	79	0	0	0	0	0	0	83
O=C1c2ccccc2C(=O)c2c(NCCCN(CCO)CCO)cccc21	0	0	22	0	0	0	0	0	0	36
COC(=O)c1c(-c2ccncc2)csc1NC(=O)c1ccoc1C	0	0	50	0	0	0	0	0	0	74
CC(/C=N/n1c(COc2ccccc2)n[nH]c1=S)=C\c1ccccc1	0	0	0	0	0	0	-	-	-	-
CN(Cc1ccccc1)C(=O)c1cccc(NC(=O)Cc2cccc(NC(=O)C3CCN(C(=O)C4CCC4)CC3)c2)c1	-	0	-	0	0	-	-	-	-	-
O=c1[nH]c(=S)[nH]c2nc(-c3cccs3)cc(C(F)(F)F)c12	0	0	12.6	0	0	0	0	0	0	15.0
COc1ccc(/C(C)=N/NC(=O)CNC(=O)c2cccnc2)cc1	0	0	0	0	0	0	-	-	-	-
O=Nc1c2nc3ccccc3n(O)c-2c2ccccc12	0	0	16	-	-	0	0	0	0	27
CCCC(=O)N1CCN(c2ccc(NC(=O)c3ccc(Br)o3)cc2)CC1	0	0	0	0	0	0	-	-	-	-
CC(=O)N1CCN(c2ccc(Nc3ncnc4c3oc3ccccc34)cc2)CC1	0	0	69	0	0	0	0	0	0	82
CCN(c1ccccc1)S(=O)(=O)c1ccc(N2CCN(c3ccc(O)cc3)CC2)nc1	0	0	-	0	0	-	-	-	-	-
SMILES	MIN6 prolif	PvdQ acylase	VIM-2 inh	HKDC1 inhibitor	ATG4B inhibitor	IMP-1 inh-1	IMP-1 inh-2	VIM-2 FRET ctr	TEM-1 inh	VIM-2 confirm 2
CCCCCOc1ccc(C(=O)OCC(=O)Nc2cc(C)on2)cc1	0	0	-	0	0	-	-	-	-	-
Cc1n[nH]c(=S)n1-c1cccc(Cl)c1	0	0	14	0	0	0	0	36	0	23
CN1CCN(c2ccc(NC(=O)c3ccc(-c4ccc(Br)cc4)o3)cc2)CC1	0	0	24	0	0	0	0	0	0	34
COc1ccc(CCNC(=O)c2cc3c(=O)n4ccccc4nc3n(CCCN3CCOCC3)c2=N)cc1OC	0	0	15	0	0	0	0	0	0	21
Cn1nc(-c2ccc(N3CCN(CCO)CC3)c([N+](=O)[O-])c2)c2ccccc2c1=O	0	0	82	0	0	0	0	0	0	89
N[C@@H](Cc1ccc(O)c(O)c1)C(=O)O	-	0	-	0	0	-	-	-	-	-
Cc1ccc(Nc2nc(-c3c(C)nc4ncccn34)cs2)cc1	0	0	0	0	0	0	-	-	-	-
Cc1cc(/C=C(/C#N)c2cccc(F)c2)c(C)n1-c1cccnc1	0	0	0	0	0	0	-	-	-	-
Cc1cccc(-c2cc3nc(C)cc(NCCCn4ccnc4)n3n2)c1	0	0	48	0	0	0	0	0	0	60
Cc1nn2c(NCCN3CCOCC3)c3c(nc2c1-c1ccccc1)CCCC3	0	0	0	0	0	0	-	-	-	-
CC(C)Cc1nc2sc3c(NCc4ccco4)ncnc3c2c2c1COC(C)(C)C2	0	0	0	0	0	0	-	-	-	-
Cc1ccc2c(c1)cc(CN(CCc1ccccc1)C(=O)N1CCOCC1)c1nnnn12	0	0	0	0	0	0	-	-	-	-
CC(=O)NCCn1c(SCC(=O)c2ccccc2)nc2ccccc2c1=O	0	0	14	0	0	0	0	24	0	20
COc1ccc(C(=O)Nc2c(-c3cccs3)c(=O)c3ccccc3n2C)cc1	0	0	0	0	0	0	-	-	-	-
CNCc1cc(Br)c(OCC(=O)Nc2ccccc2OC)c(OC)c1	0	0	13	0	0	0	0	0	0	27
CCOc1ccc(Nc2cc(C)nc(-n3nc(C)cc3C)n2)cc1	0	0	17	0	0	0	0	0	0	43
CCn1c(-c2nn(-c3ccccc3)ccc2=O)n[nH]c1=S	0	0	18	0	0	0	0	34	0	23
Cc1cc(N2C(=O)CC(N3CCN(c4ccc(C(=O)c5cccs5)cc4)CC3)C2=O)no1 (stereo not drawn)	0	0	13.2	0	0	0	0	0	0	0
CCOC(=O)CC[C@H](NC(=O)Cn1cnc(C(=O)Nc2ccc(C)c(C)c2)n1)C(=O)OCC	-	0	-	0	0	-	-	-	-	-
CCCCOc1ccc(N(CC(=O)NC2CCCCC2)C(=O)c2snc(C(N)=O)c2N)cc1	0	0	0	0	0	0	-	-	-	-
